According to ChEMBL document CHEMBL1136006, “New PET imaging agent for the serotonin transporter: [(18)F]ACF (2-[(2-amino-4-chloro-5-fluorophenyl)thio]-N,N-dimethyl-benzenmethanamine)” (J Med Chem, 2002):

Assays:
Rattus norvegicus [1] = assay: Effect of pretreatment with methylphenidate with a dose of 2 mg/kg (i.v.) on specific binding of [18F]ACF in rat brain cortex; assay type: ADME, organism-based; design: dose 2 mg/kg, route intravenous; conditions: in vivo, iv
Method in brief: (§1)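 Rats pretreated iv with drug (2 mg/kg) or saline 5 min before iv [18F]ACF (50 μCi). Sacrificed 1 h after tracer. Brain regions were dissected, weighed and counted, and % dose/g was calculated against a diluted initial dose. Drug-treated rats were compared with saline controls by ANOVA/Dunnett's test (p<0.05). Three rats per point, average ± SD.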

Rattus norvegicus [2] = assay: Effect of pretreatment with nisoxatine with a dose of 2 mg/kg (i.v.) on specific binding of [18F]ACF in rat brain cortex; assay type: ADME, organism-based; design: dose 2 mg/kg, route intravenous; conditions: in vivo, iv; method in brief: as §1
Rattus norvegicus [3] = species on record: Rattus norvegicus; assay: Organ distribution of [18F]ACF radiolabeled compound in rat heart after 2 min; assay type: ADME, organism-based; conditions: in vivo
Method in brief: (§2)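 Rats, three per time point, under ether anesthesia; 30 μCi tracer in 0.2 mL saline injected into femoral vein. Sacrificed by cardiac excision under ether at 2, 30, 60, 120 or 240 min. Organs removed, weighed and counted; % dose/organ calculated against counts of 1% of initial dose counted at the same time. Average of three rats ± SD.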

Rattus norvegicus [4] = species on record: Rattus norvegicus; assay: Organ distribution of [18F]ACF radiolabeled compound in rat heart after 60 min; assay type: ADME, organism-based; conditions: in vivo, 1 h; method in brief: as §2
Rattus norvegicus [5] = assay: Effect of pretreatment with (+)-McN5652 with a dose of 2 mg/kg (i.v.) on specific binding of [18F]ACF in rat brain cerebellum; assay type: ADME, organism-based; design: dose 2 mg/kg, route intravenous; conditions: in vivo, iv; method in brief: as §1
Rattus norvegicus [6] = species on record: Rattus norvegicus; assay: Regional brain distribution of [18F]ACF radiolabeled compound in rat remainder (rest of brain) after 2 min; assay type: ADME, organism-based; conditions: in vivo
Method in brief: (§3)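 Rats (three per group) under ether anesthesia got 30 μCi tracer in 0.2 mL saline into the femoral vein and were killed by cardiac excision at the stated time. Cortex, striatum, hippocampus, cerebellum, hypothalamus and the rest of brain were dissected, weighed and gamma counted. %dose/g was taken against counts of a diluted initial dose. Regional ratios are each region's %dose/g over cerebellum's. Mean ± SD.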

Rattus norvegicus [7] = species on record: Rattus norvegicus; assay: Organ distribution of [18F]-ACF radiolabeled compound in rat muscle after 60 min; assay type: ADME, organism-based, Muscle tissue; conditions: in vivo, 1 h
Method in brief: (§4)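 Under ether anesthesia, 30 μCi no-carrier-added tracer in 0.2 mL saline injected into the femoral vein. Rats killed by cardiac excision at the stated time. Organs were removed, weighed and counted; % dose/organ was calculated against counts of a 1% initial-dose standard. Three rats per time, average ± SD.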

Rattus norvegicus [8] = species on record: Rattus norvegicus; assay: Regional brain distribution of [18F]ACF radiolabeled compound in rat cortex after 30 min; assay type: ADME, organism-based; conditions: in vivo, 0.5 h; method in brief: as §3
Rattus norvegicus [9] = species on record: Rattus norvegicus; assay: Organ distribution of [18F]-ACF radiolabeled compound in rat bone after 30 min; assay type: ADME, organism-based, Bone element; conditions: in vivo, 0.5 h; method in brief: as §4
Rattus norvegicus [10] = assay: Ratio of effect of pretreatment with methylphenidate with a dose of 2 mg/kg (i.v.) on specific binding of [18F]ACF in rat brain hypothalamus to that of cerebellum; assay type: ADME, organism-based; design: dose 2 mg/kg, route intravenous; conditions: in vivo, iv
Method in brief: (§5)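 Rats (three per point) pretreated iv with competing drug at 2 mg/kg or saline (control) 5 min before iv [18F]ACF (50 μCi). At 1 h post tracer, brain regions (cortex, striatum, hippocampus, cerebellum, hypothalamus, remainder) dissected, weighed, counted as % dose/g and expressed as ratio to cerebellum. Average ± SD; ANOVA with Dunnett's test vs saline controls, p < 0.05.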

Rattus norvegicus [11] = assay: Ratio of effect of pretreatment with nisoxatine with a dose of 2 mg/kg (i.v.) on specific binding of [18F]-ACF in rat brain hippocampus to that of cerebellum; assay type: ADME, organism-based; design: dose 2 mg/kg, route intravenous; conditions: in vivo, iv; method in brief: as §5
Rattus norvegicus [12] = assay: Ratio of effect of pretreatment with (+)-McN5652 with a dose of 2 mg/kg (i.v.) on specific binding of [18F]-ACF in rat brain hippocampus to that of cerebellum; assay type: ADME, organism-based; design: dose 2 mg/kg, route intravenous; conditions: in vivo, iv; method in brief: as §5
Rattus norvegicus [13] = assay: Ratio of effect of pretreatment with methylphenidate with a dose of 2 mg/kg (i.v.) on specific binding of [18F]ACF in rat brain cortex to that of cerebellum; assay type: ADME, organism-based; design: dose 2 mg/kg, route intravenous; conditions: in vivo, iv; method in brief: as §5

SMILES: CN(C)Cc1ccccc1Sc1cc(F)c(Cl)cc1N
- Dose/g (Rattus norvegicus [1]): 0.35%
- Dose/g (Rattus norvegicus [2]): 0.37%
- Dose/g (Rattus norvegicus [3]): 1.69 % dose/organ
- Dose/g (Rattus norvegicus [4]): 0.11 % dose/organ
- Dose/g (Rattus norvegicus [5]): 0.17%
- Dose/g (Rattus norvegicus [6]): 1.69%
- Dose/g (Rattus norvegicus [7]): 7.69 % dose/organ
- Dose/g (Rattus norvegicus [8]): 0.62%
- Dose/g (Rattus norvegicus [9]): 0.04 % dose/organ
- Ratio (Rattus norvegicus [10]): 3.05
- Ratio (Rattus norvegicus [11]): 2.44
- Ratio (Rattus norvegicus [12]): 1.93
- Ratio (Rattus norvegicus [13]): 2.02
